# Experimental data gathered from unrelated publications.
# Protocols differ between the studies behind these lines.
# Target: RAF proto-oncogene serine/threonine-protein kinase (RAF1, Homo sapiens, UniProt P04049)
Structure (SMILES),test,conditions,remaining binding
CN(CCCC(F)(F)F)c1nccc(-c2cnn3ncccc23)n1,binding,1 µM,83%
Cc1cnc(Nc2ccc(C(=O)N3CCC(N4CCCC4)CC3)cc2)nc1-c1cc2ccccc2s1,"binding, competition with immobilised ligand",1 µM,60%
COc1cc(-c2cn(C3CCc4c(F)cccc4N(CC(F)(F)F)C3=O)nn2)ccc1-n1cnc(C)c1 (stereo not drawn),"cell-free assay, competition with immobilised ligand",1 µM,100%
O=C(NCCCN1CCOCC1)c1ccc(Nc2ncc(Cl)c(-c3ccc(Cl)s3)n2)cc1,"binding, competition with immobilised ligand",1 µM,89%
O=C(Nc1c[nH]nc1C(=O)NC1CCNCC1)c1cc(F)cc(F)c1,"binding, competition with immobilised ligand",1 µM,100%
COc1ccnn2ncc(-c3ccnc(N(C)C)n3)c12,binding,1 µM,100%
Cn1cc(Cl)c2c(Oc3c(F)cc(Nc4cc(Cl)nc(N)n4)cc3F)ccnc21,"cell-free assay, competition with immobilised ligand",0.1 µM,91%
O=C(c1ccc(Nc2ncc(Cl)c(-c3ccc(Cl)s3)n2)cc1)N1CCC(N2CCCC2)CC1,"binding, competition with immobilised ligand",1 µM,45%
FC(F)(F)Oc1cccc(-c2cnc3ccc(-c4ccncc4)nn23)c1,"cell-free assay, competition with immobilised ligand",5 µM,71%
COc1ncc2cc3ccccc3nc2c1C#N,"cell-free assay, competition with immobilised ligand",5 µM,93%
C[C@@H](c1ccc(-n2cnc3c(N)ncnc32)cc1)N1CCc2nn(C)c(Cc3ccccc3)c2C1=O,"binding, competition with immobilised ligand",0.1 µM,93%
O=C(NC[C@@H]1[C@H]2CN(C(=O)OCc3cc(C(F)(F)F)cc(C(F)(F)F)c3)C[C@@H]12)c1ccc2[nH]nnc2c1,"cell-free assay, competition with immobilised ligand",1 µM,100%
COc1cnc(Nc2cccc(S(N)(=O)=O)c2)nc1N1CCN(c2ccccc2)CC1,"binding, competition with immobilised ligand",1 µM,100%
N[C@@H]1CCN(c2nccc(-c3cnn4ncccc34)n2)C1,binding,1 µM,80%
C[C@@H]1CN(c2ccc3ncc(-c4ccc5[nH]nc(C6CC6)c5c4)n3n2)C[C@H](C)O1,"binding, competition with immobilised ligand",0.5 µM,100%
CC(C)(O)c1cncc(-c2nc3ccc(F)cc3n2C2CC2)c1,"cell-free assay, competition with immobilised ligand",1 µM,83%
CCN1CCN(Cc2ccc(C(=O)Nc3ccc(C)c(Oc4ccc5c(c4)CC(=O)N5)c3)cc2C(F)(F)F)CC1,"binding, competition with immobilised ligand",1 µM,95%
CN(C)c1nccc(-c2cnn3ncccc23)n1,binding,1 µM,100%
CCC(=O)N[C@@H]1CC[C@H](C(=O)N(C)c2ccc(-c3nc4ccccc4o3)cc2)C1,"cell-free assay, competition with immobilised ligand",1 µM,94%
CNC(=O)[C@@H]1CC[C@@H](n2c(-c3ccc4cnccc4c3)nc3ccc(C(=O)NCc4cccc(C(N)=O)c4)cc32)C1,"binding, competition with immobilised ligand",1 µM,82%
CN(C)c1nccc(-c2cnc3ncccn23)n1,binding,1 µM,67%
CN(c1ccnc(CNc2nc(Nc3ccc4c(c3)CC(=O)N4)ncc2C(F)(F)F)n1)S(C)(=O)=O,"cell-free assay, competition with immobilised ligand",1 µM,85%
C[C@@H]1CCN(c2nccc(-c3cnn4ncccc34)n2)C1,binding,1 µM,100%
Cn1nc(C(=O)NCc2ccc(C(=O)O)cc2)cc1-c1ccc2[nH]ccc2c1,"cell-free assay, competition with immobilised ligand",0.1 µM,70%
